This is an account of results in ChEMBL document CHEMBL4359895, “Discovery and biological evaluation of darolutamide derivatives as inhibitors and down-regulators of wild-type AR and the mutants” (Eur J Med Chem, 2019).

In data set [1] the test system is CWR22R. Briefly: Inhibition of AR protein expression in human 22Rv1 cells at 10 to 30 uM incubated for 24 hrs by Western blot analysis. Type of data set: functional, cell-based. Summed up:
(§1)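 LNCaP, VCaP and 22Rv1 cells grown in medium with 10% (v/v) FBS. Treated with compounds or DMSO for 24 h. AR-full and AR splice-variant protein then assessed by western blot.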

In data set [2] the test system is VCaP. In words: Inhibition of AR mRNA level in human VCaP cells at 10 to 30 uM incubated for 24 hrs by qRT-PCR analysis. Type of data set: functional, cell-based. Summed up:
(§2)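 LNCaP, VCaP and 22Rv1 cells treated with DMSO or compounds for 24 h. AR-full and AR-V7 mRNA measured by qRT-PCR and normalised to GAPDH. Mean ± SD, n = 3, compared with DMSO by two-tailed t test.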

For data set [3], the system named is VCaP. In words: Inhibition of AR splice variant 7 mutant expression in human VCaP cells at 10 to 30 uM incubated for 24 hrs by Western blot analysis analysis. Type of data set: functional, cell-based. Summed up: as §1
For data set [4], the system named is CWR22R. In words: Inhibition of AR mRNA level in human 22Rv1 cells at 10 to 30 uM incubated for 24 hrs by qRT-PCR analysis. Type of data set: functional, cell-based. The method in brief: as §2
For data set [5], the system named is LNCaP. In words: Inhibition of AR splice variant 7 mutant gene expression in human LNCAP cells at 5 to 20 uM incubated for 24 hrs by qRT-PCR analysis. Type of data set: functional, cell-based. Summed up: as §2
Data set [6] relates to LNCaP. Briefly: Antiproliferative activity against human LNCAP expressing AR assessed as reduction in cell viability incubated for 6 days by CCK-8 assay. The conditions noted are these: 144 h. It is filed as functional, cell-based. The method in brief: (§3)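 Cell proliferation assay run on LNCaP/AR, VCaP, 22Rv1, PC-3 and L-02 cells, with PC-3 and L-02 serving as AR-independent toxicity controls. IC50 fitted in GraphPad Prism 5 as the mean of at least two experiments, each in duplicate. Deviations under 35%.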

The test system of data set [7] is LNCaP. Briefly: Inhibition of AR protein expression in human LNCAP cells at 5 to 20 uM incubated for 24 hrs by Western blot analysis. Type of data set: functional, cell-based. Summed up:
as §1

In data set [8] the test system is LNCaP. Briefly: Inhibition of AR protein expression in human LNCAP cells at 20 uM incubated for 24 hrs by Western blot analysis. It is filed as functional, cell-based. The method in brief:
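LNCaP cells treated with 20 µM compound or DMSO for 24 h. AR-full protein detected by western blot with tubulin as loading control, then quantified by ImageJ grayscale analysis.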

The test system of a further data set is PC-3. Briefly: Cytotoxicity against human PC3 assessed as reduction in cell viability incubated for 6 days by CCK-8 assay. It is filed as cell-based. The conditions noted are these: PC-3, 144 h. The method in brief: as §3
Data set [9] has as its system T1, Androgen receptor (Homo sapiens), P10275 [F877L].
T1 sequence (whole entry): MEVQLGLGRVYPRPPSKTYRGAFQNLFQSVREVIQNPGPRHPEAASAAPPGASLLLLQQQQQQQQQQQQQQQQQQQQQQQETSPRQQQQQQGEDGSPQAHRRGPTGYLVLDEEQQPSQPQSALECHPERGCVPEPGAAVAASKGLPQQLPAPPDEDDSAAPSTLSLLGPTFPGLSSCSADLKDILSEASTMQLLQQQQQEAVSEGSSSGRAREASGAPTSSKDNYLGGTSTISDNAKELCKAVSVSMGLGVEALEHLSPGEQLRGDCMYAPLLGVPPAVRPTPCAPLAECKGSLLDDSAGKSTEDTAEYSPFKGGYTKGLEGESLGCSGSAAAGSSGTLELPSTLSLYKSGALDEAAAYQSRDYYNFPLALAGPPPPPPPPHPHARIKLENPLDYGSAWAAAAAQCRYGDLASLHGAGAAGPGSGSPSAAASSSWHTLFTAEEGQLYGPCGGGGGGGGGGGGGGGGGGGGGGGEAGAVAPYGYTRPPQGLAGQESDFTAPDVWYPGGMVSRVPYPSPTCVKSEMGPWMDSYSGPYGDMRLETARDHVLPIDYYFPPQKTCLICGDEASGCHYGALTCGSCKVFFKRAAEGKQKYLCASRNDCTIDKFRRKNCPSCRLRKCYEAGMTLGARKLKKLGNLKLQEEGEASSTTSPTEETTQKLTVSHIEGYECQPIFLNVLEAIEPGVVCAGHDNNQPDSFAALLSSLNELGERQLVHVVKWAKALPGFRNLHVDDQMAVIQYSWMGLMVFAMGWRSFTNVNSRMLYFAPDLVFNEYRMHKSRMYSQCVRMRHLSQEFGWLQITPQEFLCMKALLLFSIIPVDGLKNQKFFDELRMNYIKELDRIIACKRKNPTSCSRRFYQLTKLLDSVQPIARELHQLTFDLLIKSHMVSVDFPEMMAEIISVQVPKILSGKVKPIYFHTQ
In words: Inhibition of AR F876L mutant (unknown origin) transfected in human PC3 cells assessed as receptor transactivation at 0.1 to 30 uM incubated for 24 hrs by dual luciferase reporter gene assay. Type of data set: cell-based.

In data set [10] the test system is VCaP. Briefly: Inhibition of AR mRNA level in human VCaP cells at 10 to 40 uM incubated for 24 hrs by qRT-PCR analysis. Type of data set: functional, cell-based. The method in brief: as §2
In data set [11] the test system is LNCaP. Briefly: Induction of androgen receptor splice variant 7 mutant degradation in human LNCAP cells at 30 uM incubated upto 26 hrs in presence of bortezomib/MG132 by Western blot analysis. Type of data set: functional, cell-based.
Data set [12] concerns LNCaP. Briefly: Inhibition of AR mRNA level in human LNCAP cells at 5 to 30 uM incubated for 24 hrs by qRT-PCR analysis. Type of data set: functional, cell-based. The method in brief:
as §2

Data set [13] has as its system LNCaP. Briefly: Inhibition of AR splice variant 7 mutant gene expression in human LNCAP cells at 5 to 30 uM incubated for 24 hrs by qRT-PCR analysis. Type of data set: functional, cell-based. The method in brief: as §2
For data set [14], the system named is LNCaP. Briefly: Inhibition of AR protein expression in human LNCAP cells at 5 to 30 uM incubated for 24 hrs by Western blot analysis. Type of data set: functional, cell-based. The method in brief: as §1
Data set [15] in a line: Plasma concentration in Sprague-Dawley rat 30 mg/kg, po measured up to 24 hrs by LC-MS/MS analysis. Type of data set: ADME, organism-based. Summed up:
(§4)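 Rats dosed orally at 30 mg/kg, compound formulated in 10% DMA / 90% PEG200. Plasma levels followed over time to build concentration-time curves, from which T1/2, Tmax, Cmax and AUC were derived.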

The nature of data set [16]: Half life in Sprague-Dawley rat 30 mg/kg, po measured up to 24 hrs by LC-MS/MS analysis. The following applies: in vivo. It is filed as ADME, organism-based. Summed up: as §4
Data set [17] deals with CWR22R. Briefly: Inhibition of AR protein expression in human 22Rv1 cells at 10 to 40 uM incubated for 24 hrs by Western blot analysis. Type of data set: functional, cell-based. Summed up:
as §1

Data set [18] is described as follows: AUC (0 to t) in Sprague-Dawley rat 30 mg/kg, po measured up to 24 hrs by LC-MS/MS analysis. Type of data set: ADME, organism-based. On the set-up: dose 30 mg/kg, time < 24 hr, route oral. The conditions noted are these: in vivo. Summed up:
as §4

The test system of data set [19] is LNCaP. In words: Induction of androgen receptor splice variant 7 mutant degradation in human LNCAP cells at 30 uM incubated upto 26 hrs in presence of bortezomib by Western blot analysis. It is filed as functional, cell-based.
Data set [20] has as its system VCaP. Briefly: Antitumor activity against castration-resistant human VCaP cells xenografted in BALB/c mouse assessed as tumor growth inhibition at 30 mg/kg, po administered for 40 days. The following applies: 960 h, read-out: TGI. Type of data set: functional. The method in brief: (§5)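 Castration-resistant VCaP xenografts grown in male BALB/c nude mice. Animals dosed once daily for 40 days alongside a vehicle group. Tumor volume tracked over time, with tumor weights taken at end. Reported as tumor growth inhibition, mean ± SEM, N = 8-9 per group.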

The subject of data set [21] is VCaP. Briefly: Antitumor activity against castration-resistant human VCaP cells xenografted in BALB/c mouse assessed as tumor growth inhibition at 60 mg/kg, po administered for 40 days. It is filed as functional. The conditions noted are these: 960 h, read-out: TGI. Summed up: as §5

The source made the active and inactive calls. The rule behind the calls is not given here.

`C[C@@H](Cn1ccc(-c2ccc(C#N)c(Cl)c2)n1)Nc1cccc2ncccc12`: the inhibition entry in the data set on CWR22R [1], in the data set on VCaP [2], in the data set with VCaP [3], in the data set on CWR22R [4], with LNCaP [5] and with LNCaP [7] was “Active” throughout. The inhibition entry (in the data set with LNCaP [8]; in [9]) was “Active” throughout. Also, the IC50 in the data set with LNCaP [6] amounted to 1.08 µM; in the data set on PC-3, 7.96 µM.

Consider `C[C@@H](Cn1ccc(-c2ccc(C#N)c(Cl)c2)n1)Nc1ncnc2nc[nH]c12`, for which the inhibition entry in the data set on VCaP [10], in the data set with LNCaP [12], with LNCaP [13], in the data set on LNCaP [14], with VCaP [3] and in the data set on CWR22R [17] was “Active” in each case. Further, the inhibition entry (with LNCaP [8]; in data set [9]) was “Active” throughout. Besides, the outcome in the data set on LNCaP [11] and in the data set with LNCaP [19] was inactive. Further, the Cmax in [15] came out at 2650 ng/mL. In [16], this compound showed a half-life of 1.79 h. In data set [18], this compound returned an AUC(0-t) at 24 h of 7280 ng·h/mL. Further, the values for the IC50 in the data set on LNCaP [6] and with PC-3 were 0.96 µM and 14.1 µM, respectively. Also, the inhibition in vivo at 30 mg/kg in the data set with VCaP [20] worked out at 64.7%. In addition, the inhibition in vivo at 60 mg/kg with VCaP [21] came out at 77.8%.
